Screens from PubChem.
An excerpt weighted towards active compounds, which were near 4.1% of everything screened.
MrgX1 antag: antagonists of human MrgX1 receptor | 310,000 tested, 1.3% active | B-score at 10 µM | MRGX1-HEK293 calcium flux, Fluo-4, BAM8-22 antagonism; active compounds read low;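 active = calcium-response B-score plate-corrected more than 3 library SD below zero, starting fluorescence within 5 deviations, no agonist response on first addition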;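 note: peak minus trough fluorescence over baseline after final BAM8-22 challenge near maximal dose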
Target sequence (Q96LB2 whole entry, looked up): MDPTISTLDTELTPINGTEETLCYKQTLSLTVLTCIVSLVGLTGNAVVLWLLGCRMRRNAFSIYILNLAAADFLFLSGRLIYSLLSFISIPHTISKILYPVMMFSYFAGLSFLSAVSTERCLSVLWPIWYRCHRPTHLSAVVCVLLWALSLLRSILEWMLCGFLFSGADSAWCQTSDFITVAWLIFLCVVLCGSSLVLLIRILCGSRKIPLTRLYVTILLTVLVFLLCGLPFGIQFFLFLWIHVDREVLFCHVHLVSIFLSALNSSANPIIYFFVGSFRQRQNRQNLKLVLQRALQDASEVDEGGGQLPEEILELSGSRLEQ
Kir21 block: inhibitors of mouse Kir2.1 inward-rectifier potassium channel; P35561; 310,000 tested, 0.85% active; B-score at 10 µM; HEK293-Kir2.1, FluxOR thallium flux fluorescence; active compounds read low;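 active = fluorescence ratio B-score at or below minus 3 SD of library scores, with starting-brightness B-score within 2 SD, cut at about -4.2 in these data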;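 note: channel flux triggered by added potassium and thallium sulfate stimulus; B-score of peak minus minimum fluorescence over baseline after thallium stimulus; more negative B-score means stronger Kir2.1 block with less thallium influx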
RGS4 inh: inhibitors of human RGS4; HEK293 M3R/RGS4 inducible, Fluo-4 calcium flux; active compounds read high; triggered by carbachol at its EC20; B-score at 10 µM; 310,000 tested, 0.45% active; AID 463165;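 active = B-score, a plate-corrected calcium signal, over three deviations above library mean, with baseline fluorescence within five deviations of library mean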;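 note: RGS4 expression induced by doxycycline in cells with stable M3 receptor; B-score is computed from the integrated fluorescence ratio over baseline after carbachol; higher B-score means a larger calcium signal and so more RGS4 inhibition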
Target sequence (P49798 whole entry, looked up): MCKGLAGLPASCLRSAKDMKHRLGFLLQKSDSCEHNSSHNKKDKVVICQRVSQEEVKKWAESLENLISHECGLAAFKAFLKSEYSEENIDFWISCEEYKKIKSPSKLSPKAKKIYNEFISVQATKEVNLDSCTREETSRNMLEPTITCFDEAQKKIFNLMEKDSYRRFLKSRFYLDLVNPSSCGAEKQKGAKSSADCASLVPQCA
RGS4 act: potentiators or activators of RGS4; HEK293 M3R/inducible RGS4, carbachol calcium flux Fluo4; active compounds read low; B-score at 10 µM; 310,000 tested, 0.92% active;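 active = B-score of the integrated calcium signal more than 4 SD below the library mean, with starting fluorescence not abnormally high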;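 note: negative B-score means reduced calcium response which marks RGS4 activation or potentiation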
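Detection: kinetic calcium fluorescence imaging with Fluo4-AM dye, 2 µM / Material: HEK293 cells with stable M3R and inducible RGS4 / Schedule: recording 10 s baseline at 1 Hz, 100 s post-agonist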
MrgX1 PAM: human MrgX1 positive allosteric modulation, primary screen; MrgX1-HEK293, Fluo-4 calcium flux, FDSS; active compounds read high; B-score at 10 µM; 310,000 tested, 0.63% active;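 active = plate-corrected calcium response at least 3 library SD above typical, normal starting fluorescence, not activating the receptor alone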;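 note: compound read alongside a low EC10 to EC30 dose of BAM8-22 agonist; peak minus trough fluorescence over baseline measured at the second addition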
MrgX1 ag: activates human MrgX1 receptor signaling; Q96LB2; AID 588627; MrgX1-HEK293 cells, Fluo-4 calcium fluorescence, agonist mode; active compounds read high; 310,000 tested, 0.44% active; B-score at 10 µM;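 active = calcium response B-score plate-corrected fluorescence ratio at least 3 library SD, with starting fluorescence B-score inside 5 SD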
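Material: MrgX1-expressing HEK293 cells; input: 15,000 cells per well; doses: test compound given as first of three sequential additions; schedule: overnight plating before 1 h dye loading; technique: Fluo-4 NW calcium-flux fluorescence, kinetic read; evaluation: baseline-normalised fluorescence change ratio, B-scored; control set: plate-wise positive and negative controls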
MrgX1 antag conf: reconfirmed antagonist of human MrgX1 receptor signaling; shares compounds with MrgX1 antag; remaining BAM8-22 calcium response % of control (active compounds read low), % at 10 µM; MrgX1-HEK293, BAM8-22 calcium flux, Fluo-4; active compounds read low; AID 602420; 2,300 tested, 19% active;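 active = remaining agonist calcium response no higher than 100% minus 3 SD of agonist-only control wells, with starting fluorescence near control levels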;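 note: agonist BAM8-22 given at a near maximal EC90 to ECmax level; peak minus minimum fluorescence divided by baseline after agonist addition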
HEK293 Ca flux: counter-screen for MrgX1 antagonists: effect in parental HEK293 cells; shares compounds with MrgX1 antag; Fluo-4 calcium fluorescence, FDSS; fluorescence ratio F(max-min)/F0 at 10 µM; 4,000 tested, 2% active;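 active = duplicate-averaged calcium fluorescence ratio at least three times the standard deviation of buffer wells, a nonspecific response in parental cells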
HEK293 Ca counter: counter-screen for MrgX1 allosteric activators: effect in parental HEK293 cells | shares compounds with MrgX1 antag | parental HEK293 calcium flux, Fluo-4 fluorescence ratio; active compounds read high | fluorescence ratio F(max-min)/F0 at 10 µM | 4,000 tested, 0.4% active | AID 624114;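 active = calcium fluorescence ratio, averaged over duplicates, at least 3 SD of the buffer-well ratio, meaning a nonspecific response in receptor-free cells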;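 note: untransfected parental HEK293 lacking MrgX1 used as counterscreen for MrgX1 allosteric activators; fluorescence change taken during the second addition on a kinetic imager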
HEK293 Ca cntr2: counter-screen for MrgX1 activators: effect in parental HEK293 cells | 4,000 tested, 8.7% active | Fluo-4 calcium fluorescence (FDSS); active compounds read high | fluorescence ratio F(max-min)/F0 at 10 µM | shares compounds with MrgX1 antag;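 active = calcium fluorescence ratio at least three times the spread of buffer wells, meaning a non-specific response in parental cells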
Hits are given with their value.

For CN1C(=S)NC(C)(C)CC1(C)c1ccc(O)cc1O (centres undefined) the results were MrgX1 antag inactive, Kir21 block inactive, RGS4 inh inactive, RGS4 act inactive, MrgX1 PAM inactive and MrgX1 ag inactive.
For Cc1cc(Nc2ccccc2)n(-c2ccccc2)n1 the results were MrgX1 antag inactive, Kir21 block inactive, RGS4 inh inactive, RGS4 act inactive, MrgX1 PAM inactive and MrgX1 ag inactive.
`CN(C)CCNC(=O)c1sc2nc(-c3ccccc3)cc(C(F)(F)F)c2c1N` gave MrgX1 antag -7.7, Kir21 block inactive, RGS4 inh inactive, RGS4 act inactive, MrgX1 PAM inactive, MrgX1 ag inactive, MrgX1 antag conf inactive, HEK293 Ca flux inactive, HEK293 Ca counter inactive and HEK293 Ca cntr2 inactive.
Screening O=C(NCc1ccccc1)c1onc(CSc2ccc(Cl)cc2)c1C(=O)NCC1CC1 returned MrgX1 antag inactive, Kir21 block inactive, RGS4 inh inactive, RGS4 act inactive, MrgX1 PAM inactive and MrgX1 ag inactive.
COc1c2c(nc3ccccc13)OC(C(C)(O)COC(C)=O)C2 (centres undefined) was read as MrgX1 antag -6.5, Kir21 block inactive, RGS4 inh inactive, RGS4 act inactive, MrgX1 PAM inactive, MrgX1 ag inactive, MrgX1 antag conf inactive, HEK293 Ca flux inactive, HEK293 Ca counter inactive and HEK293 Ca cntr2 inactive.
Cc1ccc(C(=O)NCc2ccc(Cl)cc2)o1 was read as MrgX1 antag inactive, Kir21 block inactive, RGS4 inh inactive, RGS4 act inactive, MrgX1 PAM inactive and MrgX1 ag inactive.
Cn1c(C(=O)N2CCOCC2)cc2c(=O)n3ccccc3nc21 was read as MrgX1 antag inactive, Kir21 block inactive, RGS4 inh inactive, RGS4 act inactive, MrgX1 PAM inactive and MrgX1 ag inactive.
`CCCC(=O)Nc1ccccc1N1CCN(C(=O)C(C)C)CC1` gave MrgX1 antag -5.2, Kir21 block inactive, RGS4 inh inactive, RGS4 act inactive, MrgX1 PAM inactive, MrgX1 ag inactive, MrgX1 antag conf inactive, HEK293 Ca flux inactive, HEK293 Ca counter inactive and HEK293 Ca cntr2 inactive.
`COc1ccc(CCNC(=O)CN2C(=O)C3(OCCCO3)c3ccccc32)cc1OC` gave MrgX1 antag -5.4, Kir21 block inactive, RGS4 inh inactive, RGS4 act inactive, MrgX1 PAM inactive, MrgX1 ag inactive, MrgX1 antag conf 84%, HEK293 Ca flux inactive, HEK293 Ca counter inactive and HEK293 Ca cntr2 inactive.
For O=C(NCCN1CCOCC1)c1ccc2c(c1)N(Cc1ccccc1)C(=O)c1ccccc1S2 the results were MrgX1 antag inactive, Kir21 block inactive, RGS4 inh inactive, RGS4 act inactive, MrgX1 PAM inactive and MrgX1 ag inactive.
`CCNc1nc(SCc2ccccc2)nc(N2CCOCC2)n1` gave MrgX1 antag inactive, MrgX1 PAM inactive and MrgX1 ag inactive.
Cc1ccc(-c2csc(N(CC3CCCO3)C(=O)c3ccco3)n2)cc1 (centres undefined) was read as MrgX1 antag -4.7, Kir21 block inactive, RGS4 inh inactive, RGS4 act inactive, MrgX1 PAM inactive, MrgX1 ag inactive, MrgX1 antag conf inactive, HEK293 Ca flux inactive, HEK293 Ca counter inactive and HEK293 Ca cntr2 inactive.
`Cc1cc(C)nc(-n2nc(C)c(Br)c2Nc2ccc(Br)cc2)n1` gave MrgX1 antag inactive, Kir21 block inactive, RGS4 inh inactive, RGS4 act inactive, MrgX1 PAM inactive and MrgX1 ag inactive.
O=C(c1nc2nc(-c3ccccc3)cc(C(F)(F)F)n2n1)N1CCOCC1 was read as MrgX1 antag -5.5, Kir21 block inactive, RGS4 inh inactive, RGS4 act inactive, MrgX1 PAM inactive, MrgX1 ag inactive, MrgX1 antag conf 85%, HEK293 Ca flux inactive, HEK293 Ca counter inactive and HEK293 Ca cntr2 inactive.
`COc1ccc(CN(C)CC(O)COc2ccc(-c3ccccc3)cc2)cc1OC` (centres undefined) gave MrgX1 antag inactive, Kir21 block inactive, RGS4 inh inactive, RGS4 act inactive, MrgX1 PAM inactive and MrgX1 ag inactive.
For COc1ccc(OCC(=O)Nc2ccc(Cl)cc2)cc1 the results were MrgX1 antag -4.96, Kir21 block inactive, RGS4 inh inactive, RGS4 act inactive, MrgX1 PAM inactive, MrgX1 ag inactive, MrgX1 antag conf inactive, HEK293 Ca flux inactive, HEK293 Ca counter inactive and HEK293 Ca cntr2 inactive.
`N=c1c2c(ncn1Cc1ccco1)Oc1ccc3ccccc3c1C2c1ccccc1` (centres undefined) gave MrgX1 antag inactive, Kir21 block inactive, RGS4 inh inactive, RGS4 act inactive, MrgX1 PAM inactive and MrgX1 ag inactive.
Screening Cc1cc(Cl)ccc1OCCCC(=O)NCC1CCCO1 (centres undefined) returned MrgX1 antag inactive, Kir21 block inactive, RGS4 inh inactive, RGS4 act inactive, MrgX1 PAM inactive and MrgX1 ag inactive.
CC(=O)N1CCSc2ccc(S(=O)(=O)NCCc3ccc(Cl)cc3)cc21 was read as MrgX1 antag -5, Kir21 block inactive, RGS4 inh inactive, RGS4 act inactive, MrgX1 PAM inactive, MrgX1 ag inactive, MrgX1 antag conf inactive, HEK293 Ca flux inactive, HEK293 Ca counter inactive and HEK293 Ca cntr2 inactive.
`CCN(CC)S(=O)(=O)c1ccc(Cl)c(C(=O)Nc2cccnc2)c1` gave MrgX1 antag inactive, Kir21 block inactive, RGS4 inh inactive, RGS4 act inactive, MrgX1 PAM inactive and MrgX1 ag inactive.
`S=C(Nc1ccccc1)Nc1ccc(Br)cc1` gave MrgX1 antag -7.34, Kir21 block inactive, RGS4 inh inactive, RGS4 act inactive, MrgX1 PAM inactive, MrgX1 ag inactive, MrgX1 antag conf 68.8%, HEK293 Ca flux inactive, HEK293 Ca counter inactive and HEK293 Ca cntr2 inactive.
CC1Cc2ccccc2N1C(=O)CSc1nc2ccccc2n1CC(=O)N1CCOCC1 (centres undefined) was read as MrgX1 antag -4.6, Kir21 block inactive, RGS4 inh inactive, RGS4 act inactive, MrgX1 PAM inactive, MrgX1 ag inactive, MrgX1 antag conf inactive, HEK293 Ca flux inactive, HEK293 Ca counter inactive and HEK293 Ca cntr2 inactive.
